Activity calls are given as the source filed them. No cut-off for these calls is given here.
How the values were obtained:
Mus musculus [1] = assay: Anticonvulsant activity in mouse assessed as MES-induced […] seizures at 10 to 100 mg/kg, ip administered 45 mins before electrical stimulation; type: functional, organism-based
Mus musculus [2] = assay: Anticonvulsant activity in mouse assessed as MES-induced tonic seizures at 10 to 100 mg/kg, ip administered 45 mins before electrical stimulation; type: functional, organism-based
How it was run: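 Mice, 8 per dose. Compounds given i.p. at 10, 25, 50, 75 or 100 mg kg–1 in carboxymethylcellulose/Tween-80 suspension, 45 min before maximal electroshock (50 mA, 0.2 s, 50 imp s–1); controls received emulsifier. Endpoint was prevention of the tonic-extensor phase.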

[3] = Neurotoxicity in ip dosed mouse assessed as maximum tolerated dose by rotarod test; type: toxicity, organism-based; conditions: in vivo
How it was run: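 Mice given compounds i.p. at […] to 1800 mg/kg to establish the maximal tolerated dose.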

Mus musculus [4] = assay: Anticonvulsant activity in mouse assessed as proportion of animals displaying reduction in PTZ-induced clonic seizures at 50 mg/kg, ip administered 45 mins before PTZ stimulation relative to control; type: functional; design: scale not given: the % may be the effect or the level left
How it was run: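 Outbred mice (18–22 g), 8 per dose. Compounds given i.p. at 10–100 mg kg–1 as a carboxymethylcellulose/Tween-80 suspension, 45 min before s.c. pentylenetetrazole 90 mg kg–1; controls received emulsifier. Endpoint was prevention of clonic seizures. ED50 was derived by Litchfield–Wilcoxon probit analysis.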

[5] = Neurotoxicity in mouse assessed as myorelaxation at 50 to 100 mg/kg, ip measured for 2 mins by rotarod test; type: toxicity, organism-based; conditions: in vivo
How it was run: (§1)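 Mice dosed i.p. at 50–100 mg kg–1; reference drugs given at effective anticonvulsant doses. Mice were placed on a corrugated rubber-coated metal rod rotating at 5 rpm, and the number staying on for 2 min was counted. TD50 was derived by Litchfield–Wilcoxon probit analysis.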

[6] = Neurotoxicity in ip dosed mouse assessed as myorelaxation measured for 2 mins by rotarod test; type: toxicity, organism-based; conditions: in vivo
How it was run: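 Mice were placed on a corrugated rubber-coated metal rod rotating at 5 rpm, and the number staying on for 2 min was counted. TD50 was derived by Litchfield–Wilcoxon probit analysis.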

[7] = Neurotoxicity in mouse assessed as motor coordination at 50 to 100 mg/kg, ip by rotarod test; type: toxicity, organism-based; conditions: in vivo; how it was run: as §1

Compound | Activity (Mus musculus [1]) | Activity (Mus musculus [2]) | MTD [3] | Activity (Mus musculus [4]) | Activity [5] | TD50 at 2 min [6] | Activity [7]
Cc1ccc(Nc2c(C#N)c3c(c4nnc(SCc5ccc([N+](=O)[O-])cc5)n24)COC(C)(C)C3)cc1 | inactive | inactive | 1200 mg/kg | 40% | Non-Toxic | > 500 mg/kg | Non-Toxic
COc1cccc(NC(=O)CSc2nnc3c4c(c(C#N)c(Nc5ccc(C)cc5)n23)CC(C)(C)OC4)c1 | inactive | inactive | 1100 mg/kg | 40% | Non-Toxic | > 500 mg/kg | Non-Toxic
Cc1ccc(Nc2c(C#N)c3c(c4nnc(SCC(=O)c5ccc([N+](=O)[O-])cc5)n24)COC(C)(C)C3)cc1 | inactive | inactive | 1250 mg/kg | 40% | Non-Toxic | > 500 mg/kg | Non-Toxic
CC1(C)Cc2c(C#N)c(Nc3ccccc3)n3c(SCC(=O)c4ccc([N+](=O)[O-])cc4)nnc3c2CO1 | inactive | inactive | 1250 mg/kg | 40% | Non-Toxic | > 520 mg/kg | Non-Toxic
CCCCN(CCCC)C(=O)CSc1nnc2c3c(c(C#N)c(Nc4ccccc4)n12)CC(C)(C)OC3 | inactive | inactive | 1000 mg/kg | 20% | Non-Toxic | > 500 mg/kg | Non-Toxic
Cc1ccc(Nc2c(C#N)c3c(c4nnc(SCc5ccccc5Cl)n24)COC(C)(C)C3)cc1 | inactive | inactive | 1350 mg/kg | 40% | Non-Toxic | > 500 mg/kg | Non-Toxic
Cc1cccc(NC(=O)CSc2nnc3c4c(c(C#N)c(Nc5ccccc5)n23)CC(C)(C)OC4)c1 | inactive | inactive | 1300 mg/kg | 20% | Non-Toxic | > 500 mg/kg | Non-Toxic
CC1(C)Cc2c(C#N)c(Nc3ccccc3)n3c(SCC(=O)Nc4ccc(Cl)c(Cl)c4)nnc3c2CO1 | inactive | inactive | 1150 mg/kg | 20% | Non-Toxic | > 500 mg/kg | Non-Toxic
CC1(C)Cc2c(C#N)c(Nc3ccccc3)n3c(SCC(=O)c4ccc(Cl)cc4)nnc3c2CO1 | inactive | inactive | 1150 mg/kg | 20% | Non-Toxic | > 500 mg/kg | Non-Toxic
COc1ccc(NC(=O)CSc2nnc3c4c(c(C#N)c(Nc5ccc(C)cc5)n23)CC(C)(C)OC4)cc1 | inactive | inactive | 1250 mg/kg | 40% | Non-Toxic | > 500 mg/kg | Non-Toxic

Source: ChEMBL document CHEMBL4373657, “Derivatives of a new heterocyclic system - pyrano[3,4-c][1,2,4]triazolo[4,3-a]pyridines: synthesis, docking analysis and neurotropic activity” (Medchemcomm, 2019)
